ERAP1 HTS inh – blocks human ERAP1 aminopeptidase activity; inhibition, % at 10.7 µM; 0.15% of 340,000 active; AID 652197; recombinant ERAP1, Leu-AMC fluorescence, 60 min; Q9NZ08;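 active means mean replicate inhibition of at least 30%, or all replicates individually reaching that 30% level; inactive means mean below 30% and not every replicate reaching it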;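 further: 0% = neutral control wells and 100% = L-leucinethiol positive control wells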
E-selectin induc – E-selectin induction on HUVECs. HUVEC E-selectin immunofluorescence imaging; normalized: neutral wells 0, TNF-alpha wells 100. P16581. AID 686992. 0.37% of 260,000 active. activation, % at 7.58 µM;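 active means mean E-selectin-positive cell signal at least 10% of the positive control, reached in at least 60% of replicates, without over 20% cell loss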
Target sequence (P16581 whole entry, looked up): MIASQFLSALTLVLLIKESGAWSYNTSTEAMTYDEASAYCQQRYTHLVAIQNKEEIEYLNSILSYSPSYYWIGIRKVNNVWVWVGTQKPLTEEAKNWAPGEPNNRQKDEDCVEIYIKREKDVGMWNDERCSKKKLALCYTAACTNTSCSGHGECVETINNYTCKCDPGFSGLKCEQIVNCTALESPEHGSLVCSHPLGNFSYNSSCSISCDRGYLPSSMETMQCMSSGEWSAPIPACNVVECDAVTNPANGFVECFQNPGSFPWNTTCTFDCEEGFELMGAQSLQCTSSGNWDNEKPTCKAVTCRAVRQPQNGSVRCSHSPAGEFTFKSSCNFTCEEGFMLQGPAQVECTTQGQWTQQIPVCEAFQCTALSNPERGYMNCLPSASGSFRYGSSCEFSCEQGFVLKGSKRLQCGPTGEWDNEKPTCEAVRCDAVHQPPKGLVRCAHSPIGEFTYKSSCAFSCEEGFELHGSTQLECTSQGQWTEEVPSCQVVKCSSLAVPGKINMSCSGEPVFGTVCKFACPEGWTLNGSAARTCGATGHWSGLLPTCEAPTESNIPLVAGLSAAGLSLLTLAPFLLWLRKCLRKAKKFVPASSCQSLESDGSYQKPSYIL
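material = human umbilical vein endothelial cells (HUVEC), E-selectin induction | quantity = 3,000 cells/well | medium = EGM-2 growth medium on 0.1% gelatin-coated wells | technique = immunofluorescence imaging | read-out basis = % PE-positive cells | control set = TNF-alpha positive control, DMSO neutral control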
F508del corr – CFTR F508del correction in bronchial cells; activity (quench increase), % at 7.58 µM; 0.36% of 350,000 active; CFBE cells, YFP halide quenching; stimulated with forskolin plus potentiator P3; % fluorescence drop versus neutral controls;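 active means mean added fluorescence quench of at least 8% versus neutral control, with both replicates also reaching 8%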;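 further: cells transiently co-express mutant CFTR-F508del with the halide-sensitive YFP; corrector assay measuring rescue of mutant channel to the surface after 24 h compound exposure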
INS-1E GSIS act – GLuc luminescence reporter in INS-1E cells, primary screen for activators of glucose-dependent secretion of insulin; 0.61% of 370,000 active; activation, % at 16.6 µM; INS-1E GLuc reporter insulin secretion, 2-3 h; AID 743287;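 active means lowest replicate activation of at least 40%, so every replicate reaches that level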;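 further: 0% = median of neutral control wells and 100% = median of IBMX positive control wells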
miR-122 sensor – inhibitors of miR-122 in Huh7 cells | Huh7 miR-122 Renilla luciferase sensor, 48 h; neutral wells = 0, positive control = 100 | activation (reporter increase), % at 12.5 µM | 0.3% of 340,000 active;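 active means mean replicate activation score at least 90 and every replicate individually at or above 90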;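 further: higher luciferase means less miR-122 activity so hits act as miR-122 inhibitors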
DENV2 CPE rescue – protects cells from dengue virus 2 cytopathic effect. DENV2-infected cells, cytopathic effect rescue, plate reader. CPE inhibition, % at 9.99 µM. 1.7% of 350,000 active; in the data active means CPE inhibition above about 20%, passing the limit was not always enough; tested in BHK-21 cells;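 further: 0% = median of neutral control wells and 100% = median of positive control wells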
* hit, by the source's call; nt = no result given; [ ] = another dose, or the depositor's remark. This is a sample that favours compounds with a hit; in the whole collection about 2.6% have one here.

SMILES	ERAP1 HTS inh	E-selectin induc	F508del corr	INS-1E GSIS act	miR-122 sensor	DENV2 CPE rescue
CCN1/C(=C/c2ccc3cc(C)ccc3[n+]2CC)Sc2cc(C)c(C)cc21	32.6*	nt	-3.3	-50.2	-28.2	4.6
CC(C(=O)Nc1ccc2[nH]c(=O)[nH]c2c1)N1CCN(Cc2ccc3c(c2)OCO3)CC1 (stereo unspecified)	-3.2	nt	-1.0	60.4*	-4.0	6.3
O=C(Nc1ccc(C(F)(F)F)cc1)N[C@H]1CC[C@@H](CC(=O)N2CCCCC2)O[C@H]1CO	nt	0.4	4.1	-15.8	nt	-0.5
COc1ccc2c3c(n(C)c2c1)[C@@H](CO)N(C(C)=O)CC31CCN(C(=O)c2cnccn2)CC1	-2.5	0.1	-0.7	1.9	nt	22.6*
COc1cccc(CN2CC3(CN(C)C3)c3c(n(C)c4cc(OC)ccc34)[C@@H]2CO)c1	-1.3	0.0	0.1	-1.8	nt	-4.1
CCCCN(C(=O)c1ccccc1OCc1ccc(F)cc1)c1c(N)n(CC(C)C)c(=O)[nH]c1=O	1.5	nt	-0.3	-5.1	nt	66.4*
CC1CCN(CC(O)COC2CC(C)CC(C)(C)C2)CC1 (stereo unspecified)	-0.1	0.0	2.1	9.0	2.1	2.2
CC(=O)c1c(C)[nH]c(C(=O)Nc2ccc(C)c(S(=O)(=O)N(C)C)c2)c1C	0.4	-1.4	-4.2	-8.2	17.0	6.8
COc1ccccc1CCn1cnc(-c2ccc(F)cc2F)c1CC(C)C	-4.7	-0.1	2.0	nt	nt	-7.5
CC(C)CC#Cc1ccc2c(c1)O[C@@H](CN(C)C(=O)c1ccncc1)[C@@H](C)CN([C@@H](C)CO)S2(=O)=O	-0.3	0.1	0.3	7.2	17.8[16.7 µM]	-2.6
Cc1ccc(S(=O)(=O)Nc2cc(S(=O)(=O)N3CCCCC3)ccc2N2CCOCC2)cc1	3.5	32.2*	-2.1	0.9	5.4	17.7
Cc1ccc(-c2[nH]nc3c2C(c2cccnc2)C(C#N)=C(N)O3)cc1 (stereo unspecified)	nt	nt	nt	78.1*	5.0	nt
COc1ccc(Nc2c3c(nc4ccccc24)CCCC3)cc1OC	-0.7	0.0	0.8	15.4	nt	3.6
CC(C)n1nc(C(=O)Nc2ccccc2N2CCOCC2)c2ccccc2c1=O	nt	nt	nt	119.6*	nt	nt
O=C(CCN1C(=O)/C(=C/c2ccc3c(c2)OCO3)SC1=S)NNC(=O)c1cccnc1	-0.9	nt	-2.5	2.9	nt	46.7*
Cc1ccc(N2C(=O)C(F)(F)C2c2ccccc2)cc1 (stereo unspecified)	1.0	3.1	2.8	-24.4	-10.8	-5.9
CNC[C@H]1Oc2ccc(N(C)C)cc2C(=O)N([C@@H](C)CO)C[C@H]1C	-0.7	129.1*	2.1	8.5	-3.8[16.7 µM]	-3.0
C[C@H](CO)N1C[C@H](C)[C@@H](CN(C)Cc2ccccc2)Oc2ccc(NC(=O)Nc3ccc(F)cc3)cc2CC1=O	0.0	-0.1	-0.6	-17.8	-13.6[16.7 µM]	1.5
O=C(CCN1CCCCC1)N[C@H]1CC[C@@H](CCNS(=O)(=O)c2ccc(F)cc2)O[C@H]1CO	1.7	1.0	4.7	21.1	nt	25.3*
C[C@H](CO)N1C[C@H](C)[C@@H](CN(C)Cc2ccc(C(=O)O)cc2)OCCCC[C@H](C)Oc2ccc(N(C)C)cc2C1=O	nt	-0.1	-1.6	9.2	3.2[16.7 µM]	nt
C[C@H](CO)N1C[C@H](C)[C@H](CN(C)Cc2ccc(C(=O)O)cc2)OCCCC[C@H](C)Oc2ccc(NS(=O)(=O)c3cccs3)cc2C1=O	0.0	-0.2	1.8	-0.3	10.3[16.7 µM]	3.6
CC(C)NC(=O)N(C)C[C@@H]1Oc2ncc(-c3cccc(C#N)c3)cc2C(=O)N([C@@H](C)CO)C[C@@H]1C	nt	nt	nt	11.9	nt	nt
O=C1C=CC(O)(c2cc(=O)c3c(O)cc(O)cc3o2)C=C1	4.7	-0.2	16.6*	14.6	nt	-14.1
O=C(c1ccc(S(=O)(=O)NCC2CCCO2)cc1)N1CCN(c2cccc(Cl)c2)CC1 (stereo unspecified)	nt	0.5	16.0*	-18.6	nt	-0.8
CCCNC(=O)N1C[C@H](C)[C@H](OC)CN(C)C(=O)c2cc(NS(=O)(=O)CC(F)(F)F)ccc2OC[C@@H]1C	-2.6	0.3	-1.5	19.6	nt	1.0
SMILES	ERAP1 HTS inh	E-selectin induc	F508del corr	INS-1E GSIS act	miR-122 sensor	DENV2 CPE rescue
CO[C@H]1CN(C)C(=O)c2cc(NC(=O)Nc3cc(F)ccc3F)ccc2OC[C@H](C)N(C(=O)c2ccccn2)C[C@H]1C	0.5	-0.1	-3.7	3.7	nt	1.8
CNC[C@H]1Oc2ccc(NS(=O)(=O)c3ccc(OC)cc3)cc2CC(=O)N([C@@H](C)CO)C[C@@H]1C	3.2	60.0*	-0.7	9.3	-3.3[16.7 µM]	6.9
C[C@H](CO)N1C[C@H](C)[C@@H](CN(C)Cc2ccc(C(F)(F)F)cc2)OCCCC[C@H](C)Oc2ccc(NC(=O)NC3CCCCC3)cc2C1=O	-1.6	-0.1	-1.2	-8.9	-7.5[16.7 µM]	4.1
Cn1nnnc1Sc1ncnc2scc(-c3cccc(Br)c3)c12	0.9	0.0	-3.1	35.6	-6.3	-0.2
CN(CCO)c1nc(N)c(C#N)c(CC#N)c1C#N	nt	-0.3	1.6	24.1	0.2	0.4
CCC(=NCCc1c(C)[nH]c2ccc(OC(F)(F)F)cc12)C1=C(O)CC(c2ccccc2)CC1=O (stereo unspecified)	-1.8	-1.1	0.2	-28.7	nt	3.8
COc1cccc(CNC(=O)C[C@@H]2C=C[C@H](NC(=O)C3CCC3)[C@H](CO)O2)c1	-8.8	1.9	-0.3	17.5	nt	-0.7
C[C@@H]1CN([C@H](C)CO)C(=O)c2cccc(NC(=O)CCCCCC(=O)Nc3ccccc3N)c2O[C@@H]1CN(C)S(=O)(=O)c1cn(C)cn1	-0.2	391.2*	-0.1	7.4	nt	-6.6
COc1cccc(-c2ccc([C@H]3[C@H]4CN(CC5CC5)CCCCN4[C@H]3CO)cc2)c1	4.9	0.1	-0.3	8.7	18.6[16.7 µM]	19.0
C[C@H]1CN([C@@H](C)CO)C(=O)c2cccc(NC(=O)Nc3ccc(F)cc3)c2O[C@H]1CN(C)S(C)(=O)=O	1.2	nt	-0.1	17.1	1.9[16.7 µM]	2.7
COCC#Cc1ccc2c(c1)O[C@@H](CN(C)Cc1ccccc1)[C@H](C)CN([C@H](C)CO)S2(=O)=O	0.4	0.1	0.0	-32.9	-1.2[16.7 µM]	23.4*
O=C(c1ccc2nccnc2c1)N1CCN(c2ccccc2)CC1	-1.7	-0.8	-0.1	0.4	3.4	35.4*
CN1C(=O)c2cc(NC(=O)c3cc(F)cc(F)c3)ccc2OC[C@@H]2O[C@@H](CC(=O)O)CC[C@@H]21	-1.0	0.2	0.8	-3.4	9.1[16.7 µM]	6.4
CC1(C)CC(=O)C=C(c2ccccc2-c2ccc(S(C)(=O)=O)cc2)C1=O	8.0	-1.6	-2.9	48.7*	-4.4	4.0
Cc1noc(C)c1NC(=O)Nc1ccc2c(c1)C(=O)N([C@@H](C)CO)C[C@@H](C)[C@@H](CN(C)C(=O)NC1CCCCC1)OCCCC[C@@H](C)O2	2.9	-0.4	1.0	13.4	9.3[16.7 µM]	11.0

Compound activity deposited in PubChem by Broad Institute.
